Assay outcomes as filed in PubChem BioAssay.
A1 inh: caspase 3/7 activation in MEF A1-2A-BIM cells, primary screen, A1 inhibitor project, cell-based, luminescence, HTS; Caspase-Glo 3/7 luminescence, 3 h; percent of clofoctol response, vehicle zero; caspase activation, % (concentration not given with the values); actives 0.066% (n = 330,000); AID 2462, 2010;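 active = over half of replicate activation scores above 10%, or exactly half above 10 with the replicate mean above 10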
UPR XBP1 act: activators of adaptive XBP1 UPR arm, primary screen, cell-based, CHO-XBP1 luciferase reporter, luminescence, uHTS; IRE1-XBP1 UPR activation; percent of tunicamycin response, DMSO as zero; activation, % at 20 µM; actives 0.33% (n = 330,000);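 active = versus positive control, 20 µM dose yields 30% or more activation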
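Material: CHO-XBP1 cells stably carrying IRE1-XBP1-driven luciferase reporter / Amount: 1000 cells per well / Compound: 20 µM, 1% DMSO / Times: 6 h treatment, 37 °C / Detection: luciferase luminescence / Measure: % activation of reporter signal versus tunicamycin and DMSO controls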
MC4R antag cAMP: MC4R antagonists of cAMP signaling, primary screen, cell-based, TR-FRET, antagonist arm of biased-ligand search. Melanocortin receptor 4 (Homo sapiens), P32245. MC4R-expressing cells, MTII-stimulated cAMP, LANCE TR-FRET. inhibition, % at 6.5 µM. actives 0.48% (n = 360,000);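 active = inhibition above its plate's cutoff, the mean of tested wells on that plate plus 3 SD, cut at about 29% in these data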
Target sequence (P32245 whole entry, looked up): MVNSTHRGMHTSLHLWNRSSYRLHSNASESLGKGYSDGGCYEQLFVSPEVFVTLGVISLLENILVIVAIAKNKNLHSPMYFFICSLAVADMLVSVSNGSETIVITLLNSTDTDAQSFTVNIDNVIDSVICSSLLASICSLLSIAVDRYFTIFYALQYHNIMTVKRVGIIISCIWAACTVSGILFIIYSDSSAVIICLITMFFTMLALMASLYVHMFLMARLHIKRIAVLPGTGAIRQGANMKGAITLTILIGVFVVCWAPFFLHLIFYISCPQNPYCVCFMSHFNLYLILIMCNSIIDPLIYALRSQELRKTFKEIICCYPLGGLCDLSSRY
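system = U2OS cells with stable human MC4R expression | also added = Melanotan II challenge after compound preincubation | dosing = one concentration, 6.5 µM nominal | incubation = compound 30 min, challenge 1 h, detection 1 h | measured by = TR-FRET with Eu-cAMP and labeled anti-cAMP, 671 nm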
MC4R ag barr: MC4R agonists recruiting beta-arrestin, primary screen, cell-based, luminescence, agonist arm of biased-ligand search; Melanocortin receptor 4 (Homo sapiens), P32245; U2OS MC4R beta-arrestin complementation; percent of melanotan II response, DMSO zero; activation, % at 8.9 µM; actives 0.98% (n = 360,000); AID 540308, 2011;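 active = activation above a per-plate cutoff, the mean activation of sample wells on that plate plus 3 SD, cut at about 8% in these data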
UPR CHOP act: activators of apoptotic CHOP UPR arm, primary screen, cell-based, CHO-CHOP luciferase reporter, luminescence, uHTS | UPR activation; percent of tunicamycin response over DMSO baseline | AID 449763, 2010 | actives 0.34% (n = 330,000) | activation, % at 10 µM;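 active = at 10 µM dose, activation of 40% or more, normalized to positive control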
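Evaluation: % reporter activation, DMSO baseline versus tunicamycin full activation; System: CHO-CHOP luciferase reporter cell line; Input: 500 cells/well; Incubation: 6 h compound treatment, 37 °C; Measured by: Steady-Glo luciferase luminescence; Dosing: one dose, 10 µM in 0.5% DMSO; Buffer or medium: F12 medium, 10% FBS; Benchmarks: positive tunicamycin 10 µg/mL, negative DMSO alone.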
MC4R barr conf: MC4R beta-arrestin agonists, retest, confirmation, cell-based, luminescence, U2OS; shares compounds with MC4R ag barr; U2OS MC4R beta-arrestin recruitment; scaled DMSO 0%, Melanotan II 100%; activation, % at 8.9 µM; actives 31% (n = 2,400);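 active = mean activation across replicates above the hit cutoff set in the earlier primary screen, cut at about 8% in these data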
MOR DOR agonist: agonists of MOR-DOR heterodimerization, counter-screen for MC4R biased agonist project, cell-based, luminescence | shares compounds with MC4R ag barr | U2OS PathHunter beta-arrestin, beta-gal luminescence; percent of deltorphin B response, DMSO zero | activation, % at 9.2 µM | actives 5.8% (n = 2,400);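 active = mean activation across replicates exceeds the hit threshold derived in the earlier primary screen, cut at about 18% in these data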
Hits are given with their value; 0 = inactive; - = not tested or not shown. A selection: hits, their analogues and other compounds. The true share with any hit is near 2%.

SMILES	A1 inh	UPR XBP1 act	MC4R antag cAMP	MC4R ag barr	UPR CHOP act	MC4R barr conf	MOR DOR agonist
COc1ccc(F)cc1-c1cc(NC=O)c2ncc(-c3cccc(C(F)(F)F)c3)n2c1	-	-	0	10.3	-	0	0
C/C(=N/NC(=O)C1COc2ccccc2O1)c1ccc(Br)s1 (centres undefined)	0	0	0	13	0	0	0
CCN(CC)CCNC(=O)c1ccc(NC(=O)c2ccc(-n3cncn3)c([N+](=O)[O-])c2)cc1	-	-	0	0	-	-	-
Cn1ccsc1=NC(=O)c1ccc(S(C)(=O)=O)cc1	0	0	0	0	0	-	-
O=C1OC(c2ccccc2)(c2cc(Br)ccc2O)c2ccccc21 (centres undefined)	-	-	0	21	-	20	0
O=C(CSc1ccc2nnc(-c3ccc(Cl)cc3)n2n1)N1CCCC1	0	0	0	0	0	-	-
COc1ccc(C2C(=O)c3ccccc3C2=Nc2ccc(Br)cc2)cc1 (centres undefined)	0	0	0	25.9	0	10.7	0
CCOc1ccc2ncc(C(=O)c3ccc(OC)cc3)c(N3CCN(CC)CC3)c2c1	0	0	0	0	0	-	-
C#CCn1c2ccccc2c2nc3ccccc3nc21	0	0	0	11	0	0	0
COc1cccc(C(NC(C)=O)c2nc(-c3cccc(O)c3)cs2)c1 (centres undefined)	-	-	0	0	-	-	-
COc1ccc(C2CCCCC2SCC(=O)O)cc1OC (centres undefined)	-	-	0	0	-	-	-
C/C(=N\NC(=O)COc1cccc2ccccc12)c1cccs1	0	0	0	16.6	0	16.6	0
COc1ccc(NC(=O)C2(C)CCN2Cc2cccc(OC)c2F)cc1OC (centres undefined)	-	-	0	0	-	-	-
CCN1C(=O)/C(=C2/Sc3ccc(OC)cc3N2C)SC1=Nc1ccc(OC)cc1	0	0	0	0	0	-	-
CCOc1ccc(CN2CCN(Cc3[nH]c4ccccc4c3C)CC2CCO)cc1 (centres undefined)	0	0	0	12	0	0	22
Cc1c(Br)cccc1NC(=O)C1(C)CCN1CCc1ccccc1 (centres undefined)	-	-	0	0	-	-	-
Cc1cc(C(=O)Nc2ccc(N3CCOCC3)c3nonc23)ccc1[N+](=O)[O-]	0	0	0	0	0	-	-
O=c1c2ccccc2nnn1CSc1nnc(Nc2ccccc2)s1	0	0	0	10	0	0	0
CC(C)Cn1c(=S)[nH]c2cc(C(=O)NCc3ccccc3F)ccc2c1=O	0	0	0	14	0	0	0
Cc1c(C(=O)NCc2ccco2)sc(=O)n1Cc1ccc(S(C)(=O)=O)cc1	-	-	0	0	-	-	-
CC1CN(c2ccc([N+](=O)[O-])c(NCCOc3ccc(Cl)cc3)c2)CC(C)N1 (centres undefined)	0	0	0	0	0	-	-
Cc1ccc(O)c(C(=O)/C=C/c2ccc3c(c2)OCCCO3)c1	0	0	0	23	0	24	0
N#C/C(=C\c1cn(CCOc2ccccc2)c2ccccc12)C(=O)NCc1cccs1	0	0	0	23	0	0	0
COC(=O)c1oc2ccc(Br)cc2c1NC(=O)c1ccccc1	0	0	0	29.7	0	16.3	0
CCCS(=O)(=O)NC(=O)C1(C)CCN(C(=O)c2ccc(OC)cc2OC)C1 (centres undefined)	-	-	0	0	-	-	-
SMILES	A1 inh	UPR XBP1 act	MC4R antag cAMP	MC4R ag barr	UPR CHOP act	MC4R barr conf	MOR DOR agonist
O=C(Nc1ccc(OC(F)(F)C(F)F)c(NC(=O)c2ccc(F)cc2)c1)c1ccc(F)cc1	0	0	0	12	0	0	0
O=C(NC1CCC1)C1CCC(=O)N(Cc2ccc(Cl)cc2)C1 (centres undefined)	-	-	0	0	-	-	-
C[C@H]1CN([C@@H](C)CO)C(=O)c2cc(Br)cnc2O[C@H]1CN(C)Cc1ccc(Oc2ccccc2)cc1	-	-	0	0	-	-	-
O=C(NCC1CCCCC1)c1csc([C@@H]2C[C@H](O)[C@@H](CO)O2)n1	-	-	0	0	-	-	-
COc1ccc(CNC(=O)c2ccc(-n3ccnc3)c3ccoc23)cc1OC	-	-	0	0	-	-	-
C[C@H](CO)N1C[C@H](C)[C@@H](CN(C)Cc2ccc(Cl)c(Cl)c2)OCc2cnnn2CCCC1=O	-	-	0	0	-	-	-
CCOC(=O)c1c(C)[nH]c(C(=O)COC(=O)CCSc2ccccc2)c1C	0	0	0	0	0	-	-
C=CCc1cc(/C=N\NC(=O)CSc2nnc(CCCc3ccc(OC)c(C)c3)o2)cc(OC)c1O	0	0	0	22.8	0	0	0
O=C(OCN1C(=O)c2ccccc2C1=O)C1CCCCC1	0	0	0	0	0	-	-
O=C(Nc1ccc2oc(-c3ccncc3)nc2c1)c1ccc2c(c1)OCCO2	0	0	0	23	0	12	0
Cc1ccc(C)c(OCCn2cc(/C=C(\C#N)C(=O)NCc3ccco3)c3ccccc32)c1	0	0	0	11	0	12	0
Cc1ccc(-c2ccc(/C=N\NC(=O)C3C(=O)NCC3c3ccccc3)o2)cc1Cl (centres undefined)	0	0	0	12.5	0	0	0
CC(C)c1nc(SCC(=O)NC2CCCCC2)c2ccccc2n1	0	0	0	0	0	-	-
CC(C)NC(=O)N(C)C[C@H]1Oc2cc(C#Cc3ccc(F)cc3)ccc2S(=O)(=O)N([C@H](C)CO)C[C@H]1C	-	-	0	0	-	-	-
CCN1C(=O)[C@H]2[C@@H](c3ccc(C(F)(F)F)cc3)N[C@]3(CCCN(Cc4ccco4)C3=O)[C@H]2C1=O	-	-	0	0	-	-	-
COC(=O)c1ccc(C2/C(=C(\O)c3ccc(OC)c(C)c3)C(=O)C(=O)N2c2cc(C)on2)cc1 (centres undefined)	0	0	0	0	0	-	-
Cc1c(C(=O)Nc2nccs2)oc2ccc(F)cc12	0	0	0	0	0	-	-
CCc1ccc(NC(=O)CSc2nnc(-c3n[nH]c4ccccc34)n2-c2ccccc2)cc1	0	0	0	10.0	0	0	0
O=C(Nc1sc2c(c1C(=O)O)CCCC2)c1cccs1	0	0	0	0	0	-	-
Cc1nn(-c2ccccc2)c(N2CCCC2)c1/C=N/NC(=S)Nc1ccccc1F	0	0	0	14	0	0	0
Cc1[nH]nc2c1C(c1cccs1)C(C#N)=C(N)O2 (centres undefined)	0	0	0	0	0	-	-
